# Screening results: PubChem BioAssay, Johns Hopkins Ion Channel Center
# TRPC4 block – inhibitors of mouse TRPC4 channel, primary screen, Fluo4 calcium, HEK293 TRPC4beta/mu-opioid cells. Short transient receptor potential channel 4 (Mus musculus), Q9QUQ5. DAMGO-evoked Fluo4 calcium flux; hits give low values. B-score at 10 µM. actives 0.39% (n = 300,000). AID 2247, 2010;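 active means B-score over 3 SD under the library average, no early fluorescence shift, positive overall ratio signal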
#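 Assay system: Stable TRPC4beta/mu-opioid receptor HEK293 cells | Reagent: DAMGO in two steps, submaximal then maximal | Compound dosing: Single concentration per test compound | Signal: Fluo4 Ca2+ flux fluorescence | Evaluation: Per-well B score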
# TRPC6 inhibitor – mouse TRPC6 channel inhibitors, primary screen, cell-based, HEK293, membrane potential dye; AID 2553, 2010; actives 1.1% (n = 310,000); ACh-evoked depolarization; hits give low values; B-score at 10 µM; Short transient receptor potential channel 6 (Mus musculus), Q61143;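 active means B-score under library mean minus 3 SD, initial fluorescence not abnormally high, positive integrated signal ratio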;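 further: B-score derived from integrated fluorescence ratio over the kinetic read; more negative B-score means stronger inhibition of depolarization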
# Target sequence (Q61143 whole entry, looked up): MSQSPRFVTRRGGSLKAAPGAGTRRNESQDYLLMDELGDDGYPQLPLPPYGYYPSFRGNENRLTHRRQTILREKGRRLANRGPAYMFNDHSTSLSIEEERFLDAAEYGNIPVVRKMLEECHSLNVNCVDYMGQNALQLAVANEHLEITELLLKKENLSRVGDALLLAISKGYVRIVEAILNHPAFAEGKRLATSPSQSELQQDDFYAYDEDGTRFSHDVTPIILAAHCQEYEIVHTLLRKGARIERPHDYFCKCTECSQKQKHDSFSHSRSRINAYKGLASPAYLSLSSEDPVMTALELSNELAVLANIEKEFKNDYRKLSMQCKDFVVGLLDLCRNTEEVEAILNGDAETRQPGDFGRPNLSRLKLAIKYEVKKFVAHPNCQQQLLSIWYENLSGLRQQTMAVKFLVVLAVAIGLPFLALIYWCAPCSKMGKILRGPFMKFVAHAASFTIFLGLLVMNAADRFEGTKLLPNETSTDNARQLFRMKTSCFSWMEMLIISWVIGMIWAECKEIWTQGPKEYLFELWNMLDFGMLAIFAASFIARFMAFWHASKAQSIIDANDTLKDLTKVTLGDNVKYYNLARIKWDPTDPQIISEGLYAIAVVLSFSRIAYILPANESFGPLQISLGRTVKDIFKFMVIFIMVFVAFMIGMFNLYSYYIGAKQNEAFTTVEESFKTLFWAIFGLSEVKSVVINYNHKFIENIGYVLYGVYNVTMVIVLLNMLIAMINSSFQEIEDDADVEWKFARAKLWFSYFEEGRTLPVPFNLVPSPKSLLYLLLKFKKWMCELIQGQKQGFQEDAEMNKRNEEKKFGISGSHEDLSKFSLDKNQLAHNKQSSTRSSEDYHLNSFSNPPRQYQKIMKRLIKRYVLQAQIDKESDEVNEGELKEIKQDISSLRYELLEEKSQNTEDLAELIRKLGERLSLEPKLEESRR
# TRPC4 potent – positive allosteric modulators of TRPC4, primary screen, cell-based, mouse TRPC4beta, HEK293 mu-opioid, Fluo-4 calcium; Short transient receptor potential channel 4 (Mus musculus), Q9QUQ5; DAMGO EC20, Fluo-4 Ca2+ flux; hits give high values; B-score at 10 µM; actives 0.42% (n = 310,000);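 active means B-score of calcium response area above 5 SD of library B-scores, with initial fluorescence ratio within 5 SD of library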;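 further: B-score of integrated fluorescence ratio over time as area under calcium response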
# TRPC6 act – mouse TRPC6 channel activators, primary screen, cell-based, HEK293, membrane potential dye. actives 0.13% (n = 310,000). HEK293-TRPC6 membrane potential dye fluorescence; hits give high values. Short transient receptor potential channel 6 (Mus musculus), Q61143. B-score at 10 µM;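 active means B-score of the integrated fluorescence ratio above library mean plus 3 SD, and starting fluorescence ratio within library mean plus 5 SD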;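 further: higher score means more depolarization so channel activation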
# Kir21 inh – inhibitors of mouse Kir2.1 inward-rectifier potassium channel | Inward rectifier potassium channel 2 (Mus musculus), P35561 | HEK293-Kir2.1, FluxOR thallium flux fluorescence; hits give low values | B-score at 10 µM | AID 1672, 2009 | actives 0.85% (n = 310,000);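 active means fluorescence ratio B-score at or below minus 3 SD of library scores, with starting-brightness B-score within 2 SD, cut at about -4.2 in these data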;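 further: channel flux triggered by added potassium and thallium sulfate stimulus; B-score of peak minus minimum fluorescence over baseline after thallium stimulus; more negative B-score means stronger Kir2.1 block with less thallium influx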
# TRPC4 agonist – activators of mouse TRPC4 channel, primary screen, Fluo4 calcium, HEK293 TRPC4beta/mu-opioid cells. B-score at 10 µM. actives 0.49% (n = 310,000). Short transient receptor potential channel 4 (Mus musculus), Q9QUQ5. Fluo4 calcium fluorescence; hits give high values;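 active means B-score above 5 SD of library B-scores, and initial fluorescence ratio not above library mean plus 5 SD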;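 further: positive B-score marks a calcium rise read as TRPC4 activation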
#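 Material: TRPC4beta and mu-opioid receptor HEK293 stable cells | Incubation: 45 min room-temperature Fluo4 loading, 110 s read | Detection: Kinetic Fluo4 calcium fluorescence | Measure: Integrated baseline-normalised fluorescence ratio, converted to per-well B score | Benchmarks: Low control buffer alone, high control maximal DAMGO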
# * = called active by the depositor; i = inactive. Hits are enriched below; roughly 3% of the tested compounds scored in any of these assays.
SMILES,TRPC4 block,TRPC6 inhibitor,TRPC4 potent,TRPC6 act,Kir21 inh,TRPC4 agonist
CCOC(=O)C1(Cc2ccccc2C)CCCN(Cc2ccc(NC(C)=O)cc2)C1 (stereo unspecified),-9*,i,i,i,-0.63,i
COc1ccc(S(=O)(=O)N(C)c2ccc(C(=O)N3CCN(C)CC3)cc2)cc1,i,i,i,i,-0.9,i
Cc1cc(C)cc(NC(=O)C(OC(=O)c2sccc2C)c2ccccc2)c1 (stereo unspecified),i,i,i,i,0.58,i
COc1ccc(C2(CNC(=O)c3cccs3)CCOCC2)cc1,i,i,i,i,0.37,i
COc1cc(CNC2CCCCCCC2)cc(Br)c1OCC#N,i,i,i,i,-4.8*,i
O=C(NC(=S)NNC(=O)c1ccco1)c1ccc(Br)cc1,-8*,i,i,i,-0.08,121*
Cc1ccc(C2OC(=O)C=C2c2ccccc2)cc1 (stereo unspecified),i,i,i,i,-1.36,i
N#CC1=C(N)C2=CCCC[C@H]2[C@H](c2cccc(F)c2)C1(C#N)C#N,i,i,34*,i,-5.37*,i
O=C(NCCCN1CCOCC1)C1CCN(S(=O)(=O)c2c(Cl)cccc2Cl)CC1,i,i,15*,i,0.98,i
CCc1sc(C(C2C(=O)CC(C)(C)CC2=O)C2C(=O)CC(C)(C)CC2=O)cc1[N+](=O)[O-],i,i,i,i,-0.83,95*
Cc1ccc(-c2n[nH]c(=O)c3ccccc23)cc1S(=O)(=O)Nc1ccccc1,i,i,12*,i,0.77,i
Cc1ccc(-c2cc(C(=O)N3CCC(C)CC3)c3ccccc3n2)cc1,i,i,12*,i,-1.85,i
CCCN(C1CCS(=O)(=O)C1)S(=O)(=O)c1ccc(F)cc1 (stereo unspecified),i,i,i,i,-1.73,i
C=CCOc1ccc(CN(C)Cc2nc3cc(C(F)(F)F)ccc3c(=O)[nH]2)cc1,i,i,15*,i,-2.18,i
COc1ccccc1C(=O)NC(CCSC)C(=O)NCCCSc1ccccc1 (stereo unspecified),i,i,i,i,-0.33,i
Cc1cc(C(=O)NC2CCCCCCC2)ccc1[N+](=O)[O-],i,i,i,i,0.18,i
Oc1ccccc1-c1nc(NCc2ccccc2)c2ccccc2n1,i,i,i,i,1.06,i
O=C(c1ccccc1)c1ccc(OCCCN2CCCCC2)cc1,i,i,i,i,-0.07,i
O=C(N/C(=C/c1cccc([N+](=O)[O-])c1)C(=O)N1CCOCC1)c1ccccc1Br,i,i,i,i,0.71,i
NS(=O)(=O)c1ccc(CCNC(=O)CNC(=O)Cc2cccc3ccccc23)cc1,i,i,i,i,-0.23,i
CN(C)C(CNC(=O)/C=C/c1cccc(Cl)c1)c1ccccc1 (stereo unspecified),i,i,i,i,-0.64,199*
CCOC(=O)C1=C(N)OC2=C(C(=O)CC(C)(C)C2)C1c1ccc(CC)s1 (stereo unspecified),i,i,16*,i,0.19,i
COCCn1c(SCC(=O)NC(C)c2ccc(F)cc2)nc2ccccc21 (stereo unspecified),i,i,i,i,-2.03,i
CCc1ccc(C(C(=O)NCc2ccc(F)cc2)N(C(=O)c2csnn2)C2CC2)cc1 (stereo unspecified),i,i,i,i,1.11,i
Cc1cc(C)c(S(=O)(=O)Nc2cccc(S(=O)(=O)NC3=NCCC3)c2)c(C)c1,i,i,i,i,0.45,i
SMILES,TRPC4 block,TRPC6 inhibitor,TRPC4 potent,TRPC6 act,Kir21 inh,TRPC4 agonist
N=c1c(C(=O)NCC2CCCO2)cc2c(=O)n3ccccc3nc2n1Cc1ccc(Cl)cc1 (stereo unspecified),i,i,29*,i,-0.8,i
CCCCN1C(=O)C(=O)N(CC(=O)c2ccc3c(c2)OCO3)C1=O,i,i,i,i,-1.54,i
O=C(Nc1ccccc1F)c1cnccn1,i,i,i,i,-0.5,i
CCn1c(N2CCN(S(=O)(=O)c3ccccc3)CC2)nc2ccccc21,i,i,i,i,1.04,i
COc1ccc(-c2nsc3c(N4CCCCC4C)ncnc23)cc1 (stereo unspecified),i,i,11*,i,-0.25,i
O=C(N/C(=C\c1cccc(Br)c1)C(=O)N1CCCCC1)c1ccco1,i,i,i,i,-2.12,i
CC(C)N(Cc1ccccc1)S(=O)(=O)c1ccc(F)cc1,i,i,i,i,-2.34,i
O=S(=O)(c1ccc(Cl)c(NC(=S)Nc2ccccc2N2CCOCC2)c1)N1CCOCC1,i,i,i,i,1.73,i
CS(=O)(=O)c1ccc2nc(NC(=O)c3ccc(S(=O)(=O)NCC4CCCO4)cc3)sc2c1 (stereo unspecified),i,i,i,i,2.4,i
CCOC(=O)c1c(C)n(-c2ccc(C)cc2)c2ccc(OCC(O)CNCC3CCCO3)cc12 (stereo unspecified),i,i,33*,i,-3.08,i
CC1CCCN(CCCNC(=O)c2ccc3c(c2)N(Cc2ccccc2F)C(=O)c2ccccc2S3(=O)=O)C1 (stereo unspecified),i,i,i,i,-0.27,114*
CCCCn1c(N)c(N(CCOC)C(=O)COC(=O)COc2cccc(C(C)=O)c2)c(=O)[nH]c1=O,i,i,i,i,-0.22,i
Cc1nc(SCC(=O)NCCc2ccc(Cl)cc2)nc(C)c1C,i,i,i,i,-4.96*,i
CN(C)S(=O)(=O)N1CCc2ccc(NC(=O)c3ccc(C(F)(F)F)cc3)cc2C1,i,i,i,i,-0.23,i
Cc1ncsc1CCOC(=O)C12CC3CC(CC(C3)C1)C2,-7*,i,i,i,-3.02,i
S=C(NCCN1CCOCC1)N1CCN(c2cccc(Cl)c2)CC1,i,i,i,i,-0.04,i
CCOc1ccccc1C(=O)N(CN1CCCC1=O)c1cccc(Cl)c1,i,i,i,i,-1.83,46*
CC(C)COCC(CN(Cc1ccccc1)c1ccccc1)N1CCCC1 (stereo unspecified),i,i,i,i,-6.3*,i
Cc1ccc2[nH]c(C(=O)NN=C3CCCCC3)c(-c3ccccc3)c2c1,i,i,10*,i,-0.02,i
O=C(Nc1nc2ccccc2n1CCN1CCCCC1)c1ccc(Cl)cc1,i,i,i,i,1.19,i
Cn1nnnc1SCC(=O)Nc1cc(S(=O)(=O)N2CCCC2)ccc1Cl,i,i,i,i,1.54,i
